Results: ChEMBL document CHEMBL1138764, “Resistance-modifying agents. 11.(1) Pyrimido[5,4-d]pyrimidine modulators of antitumor drug activity. Synthesis and structure-activity relationships for nucleoside transport inhibition and binding to alpha1-acid glycoprotein” (J Med Chem, 2004)

Key:
[1] = tested on: L1210; experiment: Inhibition of [3H]thymidine uptake in L1210 cells at 10 uM; format: functional; settings: Mus musculus
Procedure, shortened: (§1)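 ³H-thymidine uptake into L1210 leukaemia cells measured by a modified rapid-mixing technique with inhibitor-stop. Values are mean ± SD of three or more separate determinations. IC50 is interpolated from concentration–inhibition curves.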

[2] = tested on: L1210; experiment: Tested for the reduction in inhibition of [3H]-thymidine uptake in L1210 cells in the presence of 5 mg/mL human AGP; NS, no significant reduction in inhibition by AGP; format: functional, cell-based; settings: Mus musculus
Procedure, shortened: (§2)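 Rapid-mixing, inhibitor-stop ³H-thymidine uptake into L1210 leukaemia cells run with 5 mg/mL human AGP present. Values are mean ± SD of three or more separate determinations. Significance of the difference from inhibition without AGP is taken at p ≤ 0.05.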

[3] = tested on: L1210; experiment: Inhibition of [3H]thymidine uptake in L1210 cells; format: functional, cell-based; settings: Mus musculus; procedure, shortened: as §1
[4] = tested on: L1210; experiment: Inhibition of [3H]thymidine uptake in L1210 cells at 1 uM; format: functional; settings: Mus musculus; procedure, shortened: as §1
[5] = tested on: L1210; experiment: Inhibition of [3H]thymidine uptake in L1210 cells in the presence of 5 mg/mL human AGP at 1 uM; format: functional, Mus musculus; procedure, shortened: as §2
[6] = tested on: L1210; experiment: Tested for the reduction in inhibition of [3H]thymidine uptake in L1210 cells in the presence of 5 mg/mL human AGP; format: functional, Mus musculus; procedure, shortened: as §2
[7] = tested on: L1210; experiment: Compound was tested for the inhibition of [3H]thymidine uptake in L1210 cells at 100 uM; format: functional; settings: Mus musculus; procedure, shortened: as §1
[8] = tested on: L1210; experiment: Inhibition of [3H]-thymidine uptake in L1210 cells in the presence of 5 mg/mL human AGP at 10 uM; format: functional, Mus musculus; procedure, shortened: as §2
[9] = tested on: L1210; experiment: Compound was tested for the inhibition of [3H]thymidine uptake in L1210 cells at 3 uM; format: functional; settings: Mus musculus; procedure, shortened: as §1
[10] = tested on: L1210; experiment: Compound was tested (100 uM) for the inhibition of [3H]thymidine uptake in L1210 cells in the presence of 5 mg/mL human AGP; format: functional, Mus musculus; procedure, shortened: as §2

Which inhibition at 10 µM [1] does the source give for `CC(O)CNc1nc(NCc2ccc3c(c2)OCO3)c2nc(NCC(C)O)nc(NCc3ccc4c(c3)OCO4)c2n1` (configuration not stated) here?
The inhibition at 10 µM was 90%.

What about the Reduction [2] of the same compound?
Its Reduction is “No significant reduction in inhibition”.

What about the IC50 [3] of the same compound?
Its IC50 is 260 nM.

And the inhibition at 1 µM [4]?
Its inhibition at 1 µM is 69%.

And the Inhibition [5]?
Its Inhibition is 64%.

For `OCC(O)COc1nc(N2CCCCC2)c2nc(OC[C@@H](O)CO)nc(N3CCCCC3)c2n1` (some centres not stated), which inhibition at 10 µM [1] is on record?
The inhibition at 10 µM was 37%.

What about the Reduction [6] of the same compound?
The Reduction was 22%.

And the IC50 [3]?
Its IC50 is 8800 nM.

And the inhibition at 100 µM [7]?
The inhibition at 100 µM was 91%.

What about the Inhibition [8] of the same compound?
The Inhibition was 29%.

Which inhibition at 10 µM [1] does the source give for `CC1(C)OC[C@@H](COc2nc(N3CCCCC3)c3nc(OC[C@@H]4COC(C)(C)O4)nc(N4CCCCC4)c3n2)O1` here?
Its inhibition at 10 µM is 100%.

What about the inhibition at 3 µM [9] of the same compound?
Its inhibition at 3 µM is 76%.

Which inhibition at 10 µM [1] does the source give for `OCCN(CCO)c1nc(NCc2ccccc2)c2nc(N(CCO)CCO)nc(NCc3ccccc3)c2n1` here?
The inhibition at 10 µM was 91%.

What about the Reduction [6] of the same compound?
Its Reduction is 44%.

And the IC50 [3]?
The IC50 was 600 nM.

What about the inhibition at 1 µM [4] of the same compound?
Its inhibition at 1 µM is 51%.

And the Inhibition [5]?
The Inhibition was 21%.

What about the Inhibition [8] of the same compound?
The Inhibition was 75%.

What does the source list for `COc1ccc(CNc2nc(OCCO)nc3c(NCc4ccc(OC)cc4)nc(OCCO)nc23)cc1`?
inhibition at 10 µM [1]: 88%; Reduction [2]: No significant reduction in inhibition; IC50 [3]: 670 nM; inhibition at 1 µM [4]: 40%

How did the inhibition at 10 µM [1] turn out when `OCC(O)COc1nc(N2CCCCC2)c2nc(OCC(O)CO)nc(N3CCCCC3)c2n1` (configuration not stated) was run?
Its inhibition at 10 µM is 32%.

And the Reduction [2]?
The Reduction was “No significant reduction in inhibition”.

What about the inhibition at 100 µM [7] of the same compound?
The inhibition at 100 µM was 83%.

What about the Inhibition [10] of the same compound?
The Inhibition was 80%.

And the Inhibition [8]?
Its Inhibition is 34%.
